# Data reported in ChEMBL document CHEMBL1909543, “Synthesis and biological evaluation of thio-benzodiazepines as novel small molecule inhibitors of the p53-MDM2 protein-protein interaction” (Eur J Med Chem, 2011).
# Experiments:
# SAOS-2 = assay: Antitumor activity against p53 deficient human Saos2 cells after 72 hrs by MTT assay; format: functional, cell-based; settings: SAOS-2, 72 h
# Procedure, shortened: (§1)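 Cells seeded at 5-6 × 10⁴ per well and cultured 24 h, then exposed to a range of compound concentrations in triplicate wells; vehicle control 0.1% DMSO. After 72 h, MTT (5 mg/mL solution) added, plate shaken 1 min, then incubated 4 h at 37 °C. Formazan dissolved in DMSO and absorbance read at 570 nm. Drug-free wells served as blanks. IC50 = 50% growth inhibition.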
# U2OS [1] = assay: Antitumor activity against human U2OS cells expressing wild type p53 after 72 hrs by MTT assay; format: functional, cell-based; procedure, shortened: as §1
# [2] = biological target: Tumour suppressor p53/oncoprotein Mdm2 (Homo sapiens, UniProt Q00987); assay: Inhibition of Mdm2-p53 protein interaction preincubated for 1 hr by fluorescence polarization assay
# Chain of Tumour suppressor p53/oncoprotein Mdm2 (P04637 whole entry): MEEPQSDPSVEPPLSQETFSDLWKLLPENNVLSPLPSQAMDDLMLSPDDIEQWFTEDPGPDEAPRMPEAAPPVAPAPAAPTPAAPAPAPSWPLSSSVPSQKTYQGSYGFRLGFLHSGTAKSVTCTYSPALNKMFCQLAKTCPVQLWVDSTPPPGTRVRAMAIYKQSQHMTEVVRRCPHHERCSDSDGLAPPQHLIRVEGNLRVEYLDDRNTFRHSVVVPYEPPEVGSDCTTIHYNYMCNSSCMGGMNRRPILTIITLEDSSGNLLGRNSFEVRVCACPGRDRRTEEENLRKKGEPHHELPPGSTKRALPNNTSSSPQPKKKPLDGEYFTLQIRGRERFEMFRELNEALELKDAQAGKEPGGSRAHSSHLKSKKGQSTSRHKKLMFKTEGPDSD
# Chain of Tumour suppressor p53/oncoprotein Mdm2 (Q00987 whole entry): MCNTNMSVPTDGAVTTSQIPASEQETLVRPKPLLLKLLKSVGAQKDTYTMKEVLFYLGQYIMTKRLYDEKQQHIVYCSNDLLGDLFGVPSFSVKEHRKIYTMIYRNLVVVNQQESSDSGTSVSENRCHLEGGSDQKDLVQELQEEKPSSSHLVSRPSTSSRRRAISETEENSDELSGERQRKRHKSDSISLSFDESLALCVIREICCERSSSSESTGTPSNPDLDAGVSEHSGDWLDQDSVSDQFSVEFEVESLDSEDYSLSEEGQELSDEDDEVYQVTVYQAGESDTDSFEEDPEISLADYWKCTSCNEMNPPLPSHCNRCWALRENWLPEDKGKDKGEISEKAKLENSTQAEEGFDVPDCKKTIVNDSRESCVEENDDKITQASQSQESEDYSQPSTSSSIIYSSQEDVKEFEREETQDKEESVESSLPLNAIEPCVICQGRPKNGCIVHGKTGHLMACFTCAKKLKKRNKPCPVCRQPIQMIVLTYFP
# U2OS [3] = assay: Ratio of nutlin-3a IC50 to compound IC50 for human U2OS cells expressing wild type p53; format: functional
smiles,measurement,setting,value
COC(=O)C(c1ccc(Cl)cc1)N1C(=O)c2ccc(NCc3ccc(F)cc3)cc2NC(=S)C1c1ccc(Cl)cc1 (configuration not stated),IC50,SAOS-2,9.81 µM
same,IC50,U2OS [1],30.6 µM
same,Ki,[2],1.71 µM
COC(=O)C(c1ccc(Cl)cc1)N1C(=O)c2ccc(NCc3ccc4ccccc4c3)cc2NC(=S)C1c1ccc(Cl)cc1 (configuration not stated),IC50,SAOS-2,91.7 µM
same,IC50,U2OS [1],> 100 µM
same,Ki,[2],> 100 µM
COC(=O)C(c1ccc(Cl)cc1)N1C(=O)c2ccc(NCc3ccc(C(F)(F)F)cc3)cc2NC(=S)C1c1ccc(Cl)cc1 (configuration not stated),IC50,SAOS-2,2.87 µM
same,IC50,U2OS [1],1.06 µM
same,Ratio IC50,U2OS [3],23
same,Ki,[2],5.34 µM
CCCCNc1ccc2c(c1)NC(=S)C(c1ccc(Cl)cc1)N(C(C(=O)OC)c1ccc(Cl)cc1)C2=O (configuration not stated),IC50,SAOS-2,27.9 µM
same,IC50,U2OS [1],> 100 µM
same,Ki,[2],49.6 µM
COC(=O)C(c1ccc(Cl)cc1)N1C(=O)c2ccccc2NC(=S)C1c1ccc(Cl)cc1 (configuration not stated),IC50,SAOS-2,6.55 µM
same,IC50,U2OS [1],13.7 µM
same,Ki,[2],0.52 µM
COC(=O)C(c1ccc(Cl)cc1)N1C(=O)c2ccccc2NC(=O)C1c1ccc(Cl)cc1 (configuration not stated),IC50,SAOS-2,5.58 µM
same,IC50,U2OS [1],13.9 µM
same,Ki,[2],10.6 µM
COc1ccc(C2=N[C@@H](c3ccc(Cl)cc3)[C@@H](c3ccc(Cl)cc3)N2C(=O)N2CCNC(=O)C2)c(OC(C)C)c1 [NUTLIN-3],IC50,SAOS-2,54.4 µM
same,IC50,U2OS [1],24.6 µM
COC(=O)C(c1ccc(Cl)cc1)N1C(=O)c2ccc(NCc3ccco3)cc2NC(=S)C1c1ccc(Cl)cc1 (configuration not stated),IC50,SAOS-2,11.3 µM
same,IC50,U2OS [1],48.5 µM
same,Ki,[2],43.1 µM
COC(=O)C(c1ccc(Cl)cc1)N1C(=O)c2ccc(NCc3ccccc3)cc2NC(=S)C1c1ccc(Cl)cc1 (configuration not stated),IC50,SAOS-2,17.8 µM
same,IC50,U2OS [1],> 100 µM
same,Ki,[2],2.26 µM
COC(=O)C(c1ccc(Cl)cc1)N1C(=O)c2ccc(NCC(C)(C)C)cc2NC(=S)C1c1ccc(Cl)cc1 (configuration not stated),IC50,SAOS-2,2.19 µM
same,IC50,U2OS [1],18 µM
same,Ki,[2],> 100 µM
CCCCCNc1ccc2c(c1)NC(=S)C(c1ccc(Cl)cc1)N(C(C(=O)OC)c1ccc(Cl)cc1)C2=O (configuration not stated),IC50,SAOS-2,20.7 µM
same,IC50,U2OS [1],> 100 µM
same,Ki,[2],15 µM
COC(=O)C(c1ccc(Cl)cc1)N1C(=O)c2ccc(NCc3ccsc3)cc2NC(=S)C1c1ccc(Cl)cc1 (configuration not stated),IC50,SAOS-2,3.37 µM
same,IC50,U2OS [1],> 100 µM
same,Ki,[2],> 100 µM
COC(=O)C(c1ccc(Cl)cc1)N1C(=O)c2ccc(NCc3ccc(OC)cc3)cc2NC(=S)C1c1ccc(Cl)cc1 (configuration not stated),IC50,SAOS-2,88.1 µM
same,IC50,U2OS [1],> 100 µM
same,Ki,[2],> 100 µM
COC(=O)C(c1ccc(Cl)cc1)N1C(=O)c2ccc(NCC3CCCCC3)cc2NC(=S)C1c1ccc(Cl)cc1 (configuration not stated),IC50,SAOS-2,72.2 µM
same,IC50,U2OS [1],> 100 µM
same,Ki,[2],> 100 µM
COC(=O)C(c1ccc(Cl)cc1)N1C(=O)c2ccc(NCC(C)C)cc2NC(=S)C1c1ccc(Cl)cc1 (configuration not stated),IC50,SAOS-2,15.7 µM
same,IC50,U2OS [1],> 100 µM
same,Ki,[2],0.32 µM
CCCNc1ccc2c(c1)NC(=S)C(c1ccc(Cl)cc1)N(C(C(=O)OC)c1ccc(Cl)cc1)C2=O (configuration not stated),IC50,SAOS-2,12.4 µM
same,IC50,U2OS [1],91.2 µM
same,Ki,[2],1.02 µM
COC(=O)C(c1ccc(Cl)cc1)N1C(=O)c2ccc(NCc3ccc(Br)cc3)cc2NC(=S)C1c1ccc(Cl)cc1 (configuration not stated),IC50,SAOS-2,13.8 µM
same,IC50,U2OS [1],14.7 µM
same,Ki,[2],> 100 µM
COC(=O)C(c1ccc(Cl)cc1)N1C(=O)c2ccc(NCC3CC3)cc2NC(=S)C1c1ccc(Cl)cc1 (configuration not stated),IC50,SAOS-2,19 µM
same,IC50,U2OS [1],> 100 µM
same,Ki,[2],3.43 µM
COC(=O)C(c1ccc(Cl)cc1)N1C(=O)c2ccc(NCc3ccc(Cl)cc3)cc2NC(=S)C1c1ccc(Cl)cc1 (configuration not stated),IC50,SAOS-2,13.3 µM
same,IC50,U2OS [1],20.9 µM
same,Ki,[2],> 100 µM
